Results as given in ChEMBL document CHEMBL1275484, “Rifampin and rifaximin resistance in clinical isolates of Clostridium difficile” (Antimicrob Agents Chemother, 2008).
≈ marks a conversion by molar mass, not a printed value.

How the values were obtained:
Assay type in all cases: functional
Clostridioides difficile [1] = experiment: Antimicrobial activity against Clostridium difficile isolate 80 by Etest
Summary of the method: (§1)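 Rifampin MIC by Etest on brucella blood agar, run per the strip manufacturer's instructions, against clinical isolates typed by HindIII REA.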

Clostridioides difficile [2] = experiment: Antimicrobial activity against Clostridium difficile isolate 62 by agar dilution method
Summary of the method: (§2)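 CLSI reference agar dilution for anaerobes, with endpoints read per guideline M11-A7. Rifaximin was dissolved in methanol, diluted in 0.1 M phosphate buffer pH 7.4 with 0.45% SDS, and tested at 0.0009–256 μg/ml. Rifampin was dissolved in methanol, diluted in water, and tested at 0.00001–256 μg/ml. Control strain: C. difficile ATCC 70005. Isolates were typed by HindIII REA.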

Clostridioides difficile [3] = experiment: Antimicrobial activity against Clostridium difficile isolate 61 by Etest
Summary of the method: (§3)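 Rifampin Etest strips were run on brucella blood agar following the manufacturer's instructions to give an MIC. Clinical isolates were typed by HindIII REA.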

Clostridioides difficile [4] = experiment: Antimicrobial activity against rifaximin-resistant Clostridium difficile isolate 68 expressing RpoB H502Y mutant by agar dilution method
Summary of the method: (§4)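 MICs were found by the CLSI reference agar dilution method for anaerobes, with endpoints read per M11-A7 and C. difficile […] as control. Rifaximin was dissolved in methanol, diluted in 0.1 M phosphate buffer pH 7.4 with 0.45% SDS, and tested at 0.0009–256 μg/ml. Rifampin was dissolved in methanol, diluted in water, and tested at 0.00001–256 μg/ml.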

Clostridioides difficile [5] = experiment: Antimicrobial activity against Clostridium difficile isolate 52 by agar dilution method
Summary of the method: as §2, with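 “dilution method” for “dilution”, “(pH 7.4)” for “pH 7.4”, “μg/ml.” for “μg/ml. Control strain:”, “[…] served as control.” for “70005.”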

Clostridioides difficile [6] = experiment: Antimicrobial activity against Clostridium difficile isolate 76 by agar dilution method; summary of the method: as §2
Clostridioides difficile [7] = experiment: Antimicrobial activity against rifaximin-resistant Clostridium difficile isolate 64 expressing RpoB H502R mutant by agar dilution method; summary of the method: as §4
Clostridioides difficile [8] = experiment: Antimicrobial activity against Clostridium difficile isolate 53 by agar dilution method
Summary of the method: as §2, with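 “dilution method” for “dilution”, “(pH 7.4)” for “pH 7.4”, “μg/ml.” for “μg/ml. Control strain:”, “[…] served as control.” for “70005.”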

Clostridioides difficile [9] = experiment: Antimicrobial activity against Clostridium difficile isolate 70 by Etest; summary of the method: as §1
Clostridioides difficile [10] = experiment: Antimicrobial activity against Clostridium difficile isolate 54 by Etest; summary of the method: as §3
Clostridioides difficile [11] = experiment: Antimicrobial activity against Clostridium difficile isolate 73 by agar dilution method; summary of the method: as §2
Clostridioides difficile [12] = experiment: Antimicrobial activity against Clostridium difficile isolate 51 by Etest; summary of the method: as §3
Clostridioides difficile [13] = experiment: Antimicrobial activity against Clostridium difficile isolate 11 by Etest
Summary of the method: (§5)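 Rifampin MIC by Etest strip on brucella blood agar, run per the strip maker's instructions. Isolates were HindIII REA-typed clinical C. difficile.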

Clostridioides difficile [14] = experiment: Antimicrobial activity against Clostridium difficile isolate 29 by Etest; summary of the method: as §5
Clostridioides difficile [15] = experiment: Antimicrobial activity against Clostridium difficile isolate 32 by agar dilution method
Summary of the method: (§6)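 MIC by CLSI reference agar dilution for anaerobes, with endpoints read per M11-A7 and C. difficile […] as control. Rifaximin was dissolved in methanol, diluted in 0.1 M phosphate buffer pH 7.4 plus 0.45% SDS, and tested at 0.0009–256 μg/ml. Rifampin was dissolved in methanol, diluted in water, and tested at 0.00001–256 μg/ml.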

Clostridioides difficile [16] = experiment: Antimicrobial activity against Clostridium difficile isolate 28 by agar dilution method; summary of the method: as §6
Clostridioides difficile [17] = experiment: Antimicrobial activity against Clostridium difficile isolate 42 by Etest; summary of the method: as §3
Clostridioides difficile [18] = experiment: Antimicrobial activity against Clostridium difficile isolate 28 by Etest; summary of the method: as §5
Clostridioides difficile [19] = experiment: Antimicrobial activity against Clostridium difficile isolate 33 by Etest; summary of the method: as §5
Clostridioides difficile [20] = experiment: Antimicrobial activity against Clostridium difficile isolate 46 by agar dilution method
Summary of the method: as §2, with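 “dilution method” for “dilution”, “(pH 7.4)” for “pH 7.4”, “μg/ml.” for “μg/ml. Control strain:”, “[…] served as control.” for “70005.”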

Clostridioides difficile [21] = experiment: Antimicrobial activity against Clostridium difficile isolate 62 by Etest; summary of the method: as §3
Clostridioides difficile [22] = experiment: Antimicrobial activity against rifaximin-resistant Clostridium difficile isolate 21 expressing RpoB H502N and R505K mutants by Etest
Summary of the method: (§7)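 Rifampin Etest on clinical C. difficile isolates typed by HindIII REA, run per the strip manufacturer's instructions on brucella blood agar, with the MIC read from the strip.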

Clostridioides difficile [23] = experiment: Antimicrobial activity against Clostridium difficile isolate 37 by agar dilution method; summary of the method: as §6
Clostridioides difficile [24] = experiment: Antimicrobial activity against Clostridium difficile isolate 77 by agar dilution method; summary of the method: as §2
Clostridioides difficile [25] = experiment: Antimicrobial activity against Clostridium difficile isolate 2 by agar dilution method; summary of the method: as §6
Clostridioides difficile [26] = experiment: Antimicrobial activity against Clostridium difficile isolate 43 by agar dilution method
Summary of the method: as §2, with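 “dilution method” for “dilution”, “(pH 7.4)” for “pH 7.4”, “μg/ml.” for “μg/ml. Control strain:”, “[…] served as control.” for “70005.”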

Clostridioides difficile [27] = experiment: Antimicrobial activity against Clostridium difficile isolate 44 by agar dilution method
Summary of the method: as §2, with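 “dilution method” for “dilution”, “(pH 7.4)” for “pH 7.4”, “μg/ml.” for “μg/ml. Control strain:”, “[…] served as control.” for “70005.”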

Clostridioides difficile [28] = experiment: Antimicrobial activity against Clostridium difficile isolate 61 by agar dilution method
Summary of the method: as §2, with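 “dilution method” for “dilution”, “(pH 7.4)” for “pH 7.4”, “μg/ml.” for “μg/ml. Control strain:”, “[…] served as control.” for “70005.”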

Clostridioides difficile [29] = experiment: Antimicrobial activity against Clostridium difficile isolate 25 by agar dilution method; summary of the method: as §6
Clostridioides difficile [30] = experiment: Antimicrobial activity against Clostridium difficile isolate 71 by agar dilution method; summary of the method: as §2
Clostridioides difficile [31] = experiment: Antimicrobial activity against Clostridium difficile isolate 55 by Etest; summary of the method: as §3
Clostridioides difficile [32] = experiment: Antimicrobial activity against Clostridium difficile isolate 56 by Etest; summary of the method: as §3
Clostridioides difficile [33] = experiment: Antimicrobial activity against Clostridium difficile isolate 1 by Etest; summary of the method: as §5
Clostridioides difficile [34] = experiment: Antimicrobial activity against Clostridium difficile isolate 75 by agar dilution method; summary of the method: as §2
Clostridioides difficile [35] = experiment: Antimicrobial activity against Clostridium difficile isolate 45 by Etest; summary of the method: as §3
Clostridioides difficile [36] = experiment: Antimicrobial activity against Clostridium difficile isolate 33 by agar dilution method; summary of the method: as §6
Clostridioides difficile [37] = experiment: Antimicrobial activity against rifaximin-resistant Clostridium difficile isolate 12 expressing RpoB H502N and R505K mutants by agar dilution method; summary of the method: as §4
Clostridioides difficile [38] = experiment: Antimicrobial activity against Clostridium difficile isolate 35 by Etest; summary of the method: as §5
Clostridioides difficile [39] = experiment: Antimicrobial activity against rifaximin-resistant Clostridium difficile isolate 26 expressing RpoB R505K mutant by agar dilution method; summary of the method: as §4
Clostridioides difficile [40] = experiment: Antimicrobial activity against rifaximin-resistant Clostridium difficile isolate 67 expressing RpoB H502N and R505K mutants by agar dilution method; summary of the method: as §4
Clostridioides difficile [41] = experiment: Antimicrobial activity against Clostridium difficile isolate 79 by Etest; summary of the method: as §1
Clostridioides difficile [42] = experiment: Antimicrobial activity against Clostridium difficile isolate 71 by Etest; summary of the method: as §1
Clostridioides difficile [43] = experiment: Antimicrobial activity against Clostridium difficile isolate 74 by Etest; summary of the method: as §1
Clostridioides difficile [44] = experiment: Antimicrobial activity against rifaximin-resistant Clostridium difficile isolate 4 expressing RpoB S488T and R505K mutants by Etest; summary of the method: as §7
Clostridioides difficile [45] = experiment: Antimicrobial activity against Clostridium difficile isolate 70 by agar dilution method; summary of the method: as §2
Clostridioides difficile [46] = experiment: Antimicrobial activity against Clostridium difficile isolate 60 by agar dilution method
Summary of the method: as §2, with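 “dilution method” for “dilution”, “(pH 7.4)” for “pH 7.4”, “μg/ml.” for “μg/ml. Control strain:”, “[…] served as control.” for “70005.”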

Clostridioides difficile [47] = experiment: Antimicrobial activity against Clostridium difficile isolate 25 by Etest; summary of the method: as §5
Clostridioides difficile [48] = experiment: Antimicrobial activity against Clostridium difficile isolate 41 by agar dilution method
Summary of the method: as §2, with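 “dilution method” for “dilution”, “(pH 7.4)” for “pH 7.4”, “μg/ml.” for “μg/ml. Control strain:”, “[…] served as control.” for “70005.”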

Clostridioides difficile [49] = experiment: Antimicrobial activity against Clostridium difficile isolate 48 by Etest; summary of the method: as §3
Clostridioides difficile [50] = experiment: Antimicrobial activity against Clostridium difficile isolate 74 by agar dilution method; summary of the method: as §2
Clostridioides difficile [51] = experiment: Antimicrobial activity against Clostridium difficile isolate 36 by Etest; summary of the method: as §5

CO[C@H]1/C=C/O[C@@]2(C)Oc3c(C)c(O)c4c(O)c(c(/C=N/N5CCN(C)CC5)c(O)c4c3C2=O)NC(=O)/C(C)=C\C=C\[C@H](C)[C@H](O)[C@@H](C)[C@@H](O)[C@@H](C)[C@H](OC(C)=O)[C@@H]1C [RIFAMPIN]
MIC (Clostridioides difficile [1]): < 2 ng/mL | MIC (Clostridioides difficile [2]): 0.9 ng/mL (≈ 1.09 nM) | MIC (Clostridioides difficile [3]): < 2 ng/mL | MIC (Clostridioides difficile [4]): > 256000 ng/mL | MIC (Clostridioides difficile [5]): 1.9 ng/mL (≈ 2.31 nM) | MIC (Clostridioides difficile [6]): 0.06 ng/mL (≈ 0.0729 nM) | MIC (Clostridioides difficile [7]): > 256000 ng/mL | MIC (Clostridioides difficile [8]): 1.9 ng/mL (≈ 2.31 nM) | MIC (Clostridioides difficile [9]): < 2 ng/mL | MIC (Clostridioides difficile [10]): < 2 ng/mL | MIC (Clostridioides difficile [11]): 0.06 ng/mL (≈ 0.0729 nM) | MIC (Clostridioides difficile [12]): < 2 ng/mL | MIC (Clostridioides difficile [13]): < 2 ng/mL | MIC (Clostridioides difficile [14]): < 2 ng/mL | MIC (Clostridioides difficile [15]): 0.9 ng/mL (≈ 1.09 nM) | MIC (Clostridioides difficile [16]): 0.9 ng/mL (≈ 1.09 nM) | MIC (Clostridioides difficile [17]): < 2 ng/mL | MIC (Clostridioides difficile [18]): < 2 ng/mL | MIC (Clostridioides difficile [19]): < 2 ng/mL | MIC (Clostridioides difficile [20]): 0.9 ng/mL (≈ 1.09 nM) | MIC (Clostridioides difficile [21]): < 2 ng/mL | MIC (Clostridioides difficile [22]): > 32000 ng/mL | MIC (Clostridioides difficile [23]): 0.4 ng/mL (≈ 0.486 nM) | MIC (Clostridioides difficile [24]): 0.06 ng/mL (≈ 0.0729 nM) | MIC (Clostridioides difficile [25]): 0.06 ng/mL (≈ 0.0729 nM) | MIC (Clostridioides difficile [26]): 0.4 ng/mL (≈ 0.486 nM) | MIC (Clostridioides difficile [27]): 0.9 ng/mL (≈ 1.09 nM) | MIC (Clostridioides difficile [28]): 0.9 ng/mL (≈ 1.09 nM) | MIC (Clostridioides difficile [29]): 0.9 ng/mL (≈ 1.09 nM) | MIC (Clostridioides difficile [30]): 0.06 ng/mL (≈ 0.0729 nM) | MIC (Clostridioides difficile [31]): < 2 ng/mL | MIC (Clostridioides difficile [32]): < 2 ng/mL | MIC (Clostridioides difficile [33]): < 2 ng/mL | MIC (Clostridioides difficile [34]): 0.06 ng/mL (≈ 0.0729 nM) | MIC (Clostridioides difficile [35]): < 2 ng/mL | MIC (Clostridioides difficile [36]): 0.9 ng/mL (≈ 1.09 nM) | MIC (Clostridioides difficile [37]): > 256000 ng/mL | MIC (Clostridioides difficile [38]): < 2 ng/mL | MIC (Clostridioides difficile [39]): 128000 ng/mL (≈ 156000 nM) | MIC (Clostridioides difficile [40]): > 256000 ng/mL | MIC (Clostridioides difficile [41]): < 2 ng/mL | MIC (Clostridioides difficile [42]): < 2 ng/mL | MIC (Clostridioides difficile [43]): < 2 ng/mL | MIC (Clostridioides difficile [44]): > 32000 ng/mL | MIC (Clostridioides difficile [45]): 0.06 ng/mL (≈ 0.0729 nM) | MIC (Clostridioides difficile [46]): 0.9 ng/mL (≈ 1.09 nM) | MIC (Clostridioides difficile [47]): < 2 ng/mL | MIC (Clostridioides difficile [48]): 0.9 ng/mL (≈ 1.09 nM) | MIC (Clostridioides difficile [49]): < 2 ng/mL | MIC (Clostridioides difficile [50]): 0.06 ng/mL (≈ 0.0729 nM) | MIC (Clostridioides difficile [51]): < 2 ng/mL
